Converted amounts (≈) assume the structure as drawn.
Legend:
[1] = test system: Pyricularia oryzae; assay: Antifungal activity against Magnaporthe oryzae assessed as inhibition of spore germination incubated for 8 hrs; type: functional, organism-based
[2] = test system: Staphylococcus haemolyticus; assay: Antibacterial activity against Staphylococcus haemolyticus ATCC 29970 by modified broth dilution method; type: functional
Method in brief: (§1)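 MIC read in 96-well plates by a modified broth dilution test; streptomycin sulfate as positive control.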

[3] = Cytotoxicity against human HCT8 cells by MTT assay; settings: HCT-8
[4] = Cytotoxicity against human BGC823 cells by MTT assay; settings: BGC-823
[5] = test system: A549; assay: Cytotoxicity against human A549 cells by MTT assay; type: functional, cell-based
[6] = test system: Ralstonia solanacearum; assay: Antibacterial activity against Ralstonia solanacearum ATCC 11696 by modified broth dilution method; type: functional
[7] = test system: Bacillus subtilis; assay: Antibacterial activity against Bacillus subtilis ATCC 11562 by modified broth dilution method; type: functional; method in brief: as §1
[8] = Cytotoxicity against human Bel7402 cells by MTT assay; settings: Bel-7402
[9] = test system: A2780; assay: Cytotoxicity against human A2780 cells by MTT assay
[10] = test system: Agrobacterium tumefaciens; assay: Antibacterial activity against Agrobacterium tumefaciens No.8 ATCC 11158 by modified broth dilution method; type: functional; method in brief: as §1
[11] = test system: Pseudomonas; assay: Antibacterial activity against Pseudomonas lachrymans ATCC 11921 by modified broth dilution method; type: functional; method in brief: as §1
[12] = test system: Xanthomonas vesicatoria; assay: Antibacterial activity against Xanthomonas vesicatoria ATCC 11633 by modified broth dilution method; type: functional; method in brief: as §1

Row | SMILES | IC50 [1] | MIC [2] | IC50 [3] | IC50 [4] | IC50 [5] | MIC [6] | MIC [7] | IC50 [8] | IC50 [9] | MIC [10] | MIC [11] | MIC [12]
1 | Oc1cccc2c1[C@@H](O)[C@H]1O[C@H]1C21Oc2cccc3cccc(c23)O1 | 32.3 µg/mL (≈ 96.6 µM) | 25 µg/mL (≈ 74.8 µM) | > 10 µM | > 10 µM | > 10 µM | 37.5 µg/mL (≈ 112 µM) | 25 µg/mL (≈ 74.8 µM) | > 10 µM | > 10 µM | 37.5 µg/mL (≈ 112 µM) | 37.5 µg/mL (≈ 112 µM) | 37.5 µg/mL (≈ 112 µM)
2 | O=C1C=C[C@H](O)[C@@]23O[C@@]12C1(Oc2cccc4cccc(c24)O1)[C@H](O)[C@@H](O)[C@@H]3O | > 200 µg/mL | 200 µg/mL (≈ 520 µM) | > 10 µM | > 10 µM | > 10 µM | 200 µg/mL (≈ 520 µM) | 200 µg/mL (≈ 520 µM) | > 10 µM | > 10 µM | 200 µg/mL (≈ 520 µM) | 150 µg/mL (≈ 390 µM) | 150 µg/mL (≈ 390 µM)
3 | O=C1C[C@@H](O)[C@H](O)[C@@]23O[C@@]12C1(Oc2cccc4cccc(c24)O1)[C@@H]1O[C@@H]1[C@@H]3O | > 200 µg/mL | 75 µg/mL (≈ 195 µM) | 1.7 µM | 3.3 µM | 3.2 µM | 75 µg/mL (≈ 195 µM) | 75 µg/mL (≈ 195 µM) | 3.3 µM | 5.8 µM | 75 µg/mL (≈ 195 µM) | 75 µg/mL (≈ 195 µM) | 75 µg/mL (≈ 195 µM)
4 | CO[C@@H]1CC(=O)[C@]23O[C@]2([C@@H](O)[C@H]2O[C@H]2C32Oc3cccc4cccc(c34)O2)[C@H]1O | > 200 µg/mL | 50 µg/mL (≈ 126 µM) | > 10 µM | > 10 µM | 8.7 µM | 37.5 µg/mL (≈ 94.1 µM) | 37.5 µg/mL (≈ 94.1 µM) | 6.4 µM | > 10 µM | 50 µg/mL (≈ 126 µM) | 37.5 µg/mL (≈ 94.1 µM) | 37.5 µg/mL (≈ 94.1 µM)
5 | Oc1ccc(O)c2c1[C@@H](O)[C@H]1O[C@H]1C21Oc2cccc3cccc(c23)O1 | 76.7 µg/mL (≈ 219 µM) | 250 µg/mL (≈ 714 µM) | > 10 µM | > 10 µM | > 10 µM | 250 µg/mL (≈ 714 µM) | 100 µg/mL (≈ 285 µM) | > 10 µM | > 10 µM | 250 µg/mL (≈ 714 µM) | 200 µg/mL (≈ 571 µM) | 200 µg/mL (≈ 571 µM)
6 | O=C1C[C@@H](O)C2(Oc3cccc4cccc(c34)O2)c2c(O)ccc(O)c21 | 64.8 µg/mL (≈ 185 µM) | 50 µg/mL (≈ 143 µM) | > 10 µM | > 10 µM | > 10 µM | 37.5 µg/mL (≈ 107 µM) | 37.5 µg/mL (≈ 107 µM) | > 10 µM | > 10 µM | 37.5 µg/mL (≈ 107 µM) | 37.5 µg/mL (≈ 107 µM) | 50 µg/mL (≈ 143 µM)
7 | Oc1ccc(O)c2c1C=C[C@@H](O)C21Oc2cccc3cccc(c23)O1 | 35.9 µg/mL (≈ 107 µM) | 37.5 µg/mL (≈ 112 µM) | > 10 µM | > 10 µM | > 10 µM | 37.5 µg/mL (≈ 112 µM) | 50 µg/mL (≈ 150 µM) | > 10 µM | > 10 µM | 37.5 µg/mL (≈ 112 µM) | 25 µg/mL (≈ 74.8 µM) | 37.5 µg/mL (≈ 112 µM)
8 | O=C1C(Cl)=CC2(Oc3cccc4cccc(c34)O2)[C@]23O[C@]12[C@H](O)CCC3=O | 9.1 µg/mL (≈ 23.7 µM) | 25 µg/mL (≈ 65 µM) | 4.2 µM | 2.6 µM | 1.6 µM | 25 µg/mL (≈ 65 µM) | 50 µg/mL (≈ 130 µM) | 2.5 µM | 1.3 µM | 25 µg/mL (≈ 65 µM) | 25 µg/mL (≈ 65 µM) | 25 µg/mL (≈ 65 µM)
9 | O=C1CC[C@@H](O)[C@@]23O[C@@]12C1(Oc2cccc4cccc(c24)O1)[C@H](O)[C@@H](O)[C@@H]3O | > 200 µg/mL | > 250 µg/mL | > 10 µM | > 10 µM | > 10 µM | > 250 µg/mL | > 250 µg/mL | > 10 µM | > 10 µM | > 250 µg/mL | > 250 µg/mL | > 250 µg/mL
10 | O[C@@H]1[C@@H](O)C2(Oc3cccc4cccc(c34)O2)[C@@]23O[C@@]2([C@@H](O)C=C[C@H]3O)[C@H]1O | > 200 µg/mL | > 250 µg/mL | > 10 µM | > 10 µM | > 10 µM | > 250 µg/mL | > 250 µg/mL | > 10 µM | > 10 µM | > 250 µg/mL | > 250 µg/mL | > 250 µg/mL
11 | O[C@@H]1[C@@H](O)C2(Oc3cccc4cccc(c34)O2)[C@@]23O[C@@]2([C@@H](O)CC[C@H]3O)[C@H]1O | > 200 µg/mL | > 250 µg/mL | > 10 µM | > 10 µM | > 10 µM | > 250 µg/mL | > 250 µg/mL | > 10 µM | > 10 µM | > 250 µg/mL | > 250 µg/mL | > 250 µg/mL
12 | O=C1C[C@H](O)[C@H](O)C2=C[C@H](O)[C@@H](O)C3(Oc4cccc5cccc(c45)O3)[C@]12O | > 200 µg/mL | > 250 µg/mL | > 10 µM | > 10 µM | > 10 µM | > 250 µg/mL | > 250 µg/mL | > 10 µM | > 10 µM | > 250 µg/mL | > 250 µg/mL | > 250 µg/mL
13 | O=C1CCC2(Oc3cccc4cccc(c34)O2)c2c(Cl)ccc(O)c21 | > 200 µg/mL | > 250 µg/mL | > 10 µM | > 10 µM | > 10 µM | > 250 µg/mL | > 250 µg/mL | > 10 µM | > 10 µM | > 250 µg/mL | > 250 µg/mL | > 250 µg/mL
14 | O=C1C[C@H](O)[C@H](O)[C@@]23O[C@@]12C1(Oc2cccc4cccc(c24)O1)[C@@H]1O[C@@H]1[C@@H]3O | > 200 µg/mL | > 250 µg/mL | > 10 µM | > 10 µM | > 10 µM | > 250 µg/mL | > 250 µg/mL | > 10 µM | > 10 µM | > 250 µg/mL | > 250 µg/mL | > 250 µg/mL
15 | O[C@@H]1C=C[C@H](O)[C@@]23O[C@@]12C1(Oc2cccc4cccc(c24)O1)[C@@H]1O[C@@H]1[C@@H]3O | > 200 µg/mL | > 250 µg/mL | > 10 µM | > 10 µM | > 10 µM | > 250 µg/mL | > 250 µg/mL | > 10 µM | > 10 µM | > 250 µg/mL | > 250 µg/mL | > 250 µg/mL
16 | O[C@@H]1CC[C@H](O)[C@@]23O[C@@]12C1(Oc2cccc4cccc(c24)O1)[C@@H]1O[C@@H]1[C@@H]3O | > 200 µg/mL | > 250 µg/mL | > 10 µM | > 10 µM | > 10 µM | > 250 µg/mL | > 250 µg/mL | > 10 µM | > 10 µM | > 250 µg/mL | > 250 µg/mL | > 250 µg/mL
17 | O=C1C=C[C@H](O)[C@@]23O[C@@]12C1(Oc2cccc4cccc(c24)O1)[C@@H]1O[C@@H]1[C@@H]3O | 105 µg/mL (≈ 287 µM) | 50 µg/mL (≈ 136 µM) | > 10 µM | > 10 µM | 8.8 µM | 50 µg/mL (≈ 136 µM) | 50 µg/mL (≈ 136 µM) | 5.1 µM | > 10 µM | 50 µg/mL (≈ 136 µM) | 50 µg/mL (≈ 136 µM) | 50 µg/mL (≈ 136 µM)
18 | COC(=O)Nc1nc2ccccc2[nH]1 [CARBENDAZIM] | 6.3 µg/mL (≈ 33 µM) |  |  |  |  |  |  |  |  |  |  | 
19 | O=C1CCC2(Oc3cccc4cccc(c34)O2)c2c(O)ccc(O)c21 [PALMARUMYCIN CP17] | > 200 µg/mL | > 250 µg/mL | > 10 µM | > 10 µM | > 10 µM | > 250 µg/mL | > 250 µg/mL | > 10 µM | > 10 µM | > 250 µg/mL | > 250 µg/mL | > 250 µg/mL
20 | CN[C@@H]1[C@H](O[C@H]2[C@H](O[C@H]3[C@H](O)[C@@H](O)[C@H](N=C(N)N)[C@@H](O)[C@@H]3N=C(N)N)O[C@@H](C)[C@]2(O)C=O)O[C@@H](CO)[C@H](O)[C@H]1O.CN[C@@H]1[C@H](O[C@H]2[C@H](O[C@H]3[C@H](O)[C@@H](O)[C@H](N=C(N)N)[C@@H](O)[C@@H]3N=C(N)N)O[C@@H](C)[C@]2(O)C=O)O[C@@H](CO)[C@H](O)[C@H]1O.O=S(=O)(O)O.O=S(=O)(O)O.O=S(=O)(O)O [STREPTOMYCIN SULFATE] |  | 5 µg/mL |  |  |  | 5 µg/mL | 5 µg/mL |  |  | 5 µg/mL | 7.5 µg/mL | 10 µg/mL

From ChEMBL document CHEMBL3352444, “Bioactive spirobisnaphthalenes from the endophytic fungus Berkleasmium sp” (J Nat Prod, 2014)
